pIC50: −log10 of the molar value. Converted amounts (≈) assume the structure as drawn.
Key:
Proteus vulgaris = assay: Antibacterial activity against Bacillus proteus ATCC 8427; assay type: functional
Outline: (§1)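 Two-fold serial broth dilution in 96-well plates following National Committee standards; compounds tested at different concentrations. Medium: beef extract peptone (1% peptone, 0.3% beef extract, 0.5% NaCl). Incubation 18–24 h. MIC recorded; streptomycin and norfloxacin as control drugs; each group tested in triplicate.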

Cryptococcus neoformans = assay: Antifungal activity against Cryptococcus neoformans ATCC 32719 incubated for 48 hrs by two-fold broth dilution analysis; assay type: functional
Outline: (§2)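 Stock solutions in DMSO, diluted to 0.25–512 µg/mL; two-fold serial broth dilution in 96-well plates. Fungi grown on modified Sabouraud chloramphenicol agar (1% peptone, 2% glucose, […]). Incubated 48 h at 37 °C, then MIC (µg/mL) recorded. Fluconazole and polyoxin B as positive controls; each group tested in triplicate.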

Aspergillus flavus = assay: Antifungal activity against Aspergillus flavus ATCC 16870 incubated for 48 hrs by two-fold broth dilution analysis; assay type: functional; outline: as §2
Candida albicans [1] = assay: Antifungal activity against Candida albicans ATCC 76615 incubated for 48 hrs by two-fold broth dilution analysis; assay type: functional; outline: as §2
Escherichia coli = assay: Antibacterial activity against Escherichia coli JM 109
Bacillus subtilis = assay: Antibacterial activity against Bacillus subtilis ATCC 6633; assay type: functional; outline: as §1
Staphylococcus aureus [2] = assay: Antibacterial activity against methicillin-resistant Staphylococcus aureus N. 315; assay type: functional
Outline: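 Two-fold serial broth dilution in 96-well plates per national clinical standard; beef extract peptone medium (1% peptone, 0.3% beef extract, 0.5% NaCl, […]). Compounds from DMSO stock diluted to test concentrations; incubation 18–24 h. MIC recorded; each group tested independently in triplicate.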

Candida albicans [3] = assay: Antifungal activity against Candida albicans ATCC 90023 incubated for 48 hrs by two-fold broth dilution analysis; assay type: functional; outline: as §2
Candida tropicalis = assay: Inhibition of Candida tropicalis ATCC 750 chitin synthase at 300 ug/ml using UDP-GlcNAc as substrate relative to control; settings: dose 300.0 µg/ml
Outline: (§3)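 Chitin synthase prepared from C. tropicalis ATCC 750 by low- and high-speed centrifugation. DMSO stocks (10 mg/mL) diluted in 50 mM Tris-HCl pH 7.5; test concentrations 300–9.375 µg/mL. Chitin synthesized in WGA-coated wells, bound with WGA-HRP, washed, developed with TMB/H2O2, stopped with 2 M H2SO4, OD read. Duplicate; polyoxin B positive control.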

Staphylococcus aureus [4] = assay: Antibacterial activity against Staphylococcus aureus ATCC 25923; assay type: functional; outline: as §1
Pseudomonas aeruginosa = assay: Antibacterial activity against Pseudomonas aeruginosa ATCC 9027; assay type: functional; outline: as §1
[5] = Inhibition of Candida tropicalis ATCC 750 chitin synthase using UDP-GlcNAc as substrate; outline: as §3
Aspergillus fumigatus = assay: Antifungal activity against Aspergillus fumigatus GIMCC 3.19 incubated for 48 hrs by two-fold broth dilution analysis; assay type: functional; outline: as §2

| Compound | MIC (Proteus vulgaris) | MIC (Cryptococcus neoformans) | MIC (Aspergillus flavus) | MIC (Candida albicans [1]) | MIC (Escherichia coli) | MIC (Bacillus subtilis) | MIC (Staphylococcus aureus [2]) | MIC (Candida albicans [3]) | inhibition (Candida tropicalis) | MIC (Staphylococcus aureus [4]) | MIC (Pseudomonas aeruginosa) | pIC50 [5] | MIC (Aspergillus fumigatus) |
| --- | --- | --- | --- | --- | --- | --- | --- | --- | --- | --- | --- | --- | --- |
| O=C(/C=C/C(=O)NC1Cc2ccccc2NC1=O)Nc1ccc(F)c(F)c1 (centres undefined) | 512 µg/mL (≈ 1380 µM) | 16 µg/mL (≈ 43.1 µM) | 8 µg/mL (≈ 21.5 µM) | 4 µg/mL (≈ 10.8 µM) | 512 µg/mL (≈ 1380 µM) | 512 µg/mL (≈ 1380 µM) | 512 µg/mL (≈ 1380 µM) | 2 µg/mL (≈ 5.39 µM) | 66.5% | 256 µg/mL (≈ 689 µM) | 512 µg/mL (≈ 1380 µM) | 3.47 | 8 µg/mL (≈ 21.5 µM) |
| O=C(/C=C/C(=O)NC1Cc2ccccc2NC1=O)Nc1ccc(F)cc1 (centres undefined) | 256 µg/mL (≈ 724 µM) | 8 µg/mL (≈ 22.6 µM) | 8 µg/mL (≈ 22.6 µM) | 2 µg/mL (≈ 5.66 µM) | 256 µg/mL (≈ 724 µM) | 512 µg/mL (≈ 1450 µM) | 512 µg/mL (≈ 1450 µM) | 2 µg/mL (≈ 5.66 µM) | 51.2% | 128 µg/mL (≈ 362 µM) | 256 µg/mL (≈ 724 µM) | 3.47 | 4 µg/mL (≈ 11.3 µM) |
| NC(=O)OC[C@H](O)[C@@H](O)[C@H](N)C(=O)N[C@H](C(=O)O)[C@H]1O[C@@H](n2cc(CO)c(=O)[nH]c2=O)[C@H](O)[C@@H]1O [POLYOXIN B] |  | 4 µg/mL (≈ 7.88 µM) | 4 µg/mL (≈ 7.88 µM) | 2 µg/mL (≈ 3.94 µM) |  |  |  | 4 µg/mL (≈ 7.88 µM) | 87.5% |  |  | 4.05 | 2 µg/mL (≈ 3.94 µM) |
| O=C(/C=C/C(=O)NC1Cc2ccccc2NC1=O)Nc1ccccc1F (centres undefined) | 512 µg/mL (≈ 1450 µM) | 16 µg/mL (≈ 45.3 µM) | 8 µg/mL (≈ 22.6 µM) | 8 µg/mL (≈ 22.6 µM) | 512 µg/mL (≈ 1450 µM) | 256 µg/mL (≈ 724 µM) | 512 µg/mL (≈ 1450 µM) | 4 µg/mL (≈ 11.3 µM) | 48.9% | 256 µg/mL (≈ 724 µM) | 512 µg/mL (≈ 1450 µM) |  | 1 µg/mL (≈ 2.83 µM) |
| O=C(/C=C/C(=O)NC1Cc2ccccc2NC1=O)Nc1ccccc1Cl (centres undefined) | 512 µg/mL (≈ 1380 µM) | 16 µg/mL (≈ 43.3 µM) | 8 µg/mL (≈ 21.6 µM) | 4 µg/mL (≈ 10.8 µM) | 256 µg/mL (≈ 692 µM) | 512 µg/mL (≈ 1380 µM) | 512 µg/mL (≈ 1380 µM) | 2 µg/mL (≈ 5.41 µM) | 46.7% | 128 µg/mL (≈ 346 µM) | 256 µg/mL (≈ 692 µM) |  | 8 µg/mL (≈ 21.6 µM) |
| O=C(/C=C/C(=O)NC1Cc2ccccc2NC1=O)Nc1ccc([N+](=O)[O-])cc1 (centres undefined) | 256 µg/mL (≈ 673 µM) | 8 µg/mL (≈ 21 µM) | 2 µg/mL (≈ 5.26 µM) | 8 µg/mL (≈ 21 µM) | 256 µg/mL (≈ 673 µM) | 256 µg/mL (≈ 673 µM) | 256 µg/mL (≈ 673 µM) | 2 µg/mL (≈ 5.26 µM) | 65.2% | 128 µg/mL (≈ 337 µM) | 512 µg/mL (≈ 1350 µM) | 3.46 | 4 µg/mL (≈ 10.5 µM) |
| Cc1ccc(NC(=O)/C=C/C(=O)NC2Cc3ccccc3NC2=O)cc1 (centres undefined) | 256 µg/mL (≈ 733 µM) | 16 µg/mL (≈ 45.8 µM) | 4 µg/mL (≈ 11.4 µM) | 4 µg/mL (≈ 11.4 µM) | 256 µg/mL (≈ 733 µM) | 512 µg/mL (≈ 1470 µM) | 256 µg/mL (≈ 733 µM) | 2 µg/mL (≈ 5.72 µM) | 58.7% | 128 µg/mL (≈ 366 µM) | 512 µg/mL (≈ 1470 µM) | 3.59 | 4 µg/mL (≈ 11.4 µM) |
| Cc1cc(C)cc(NC(=O)/C=C/C(=O)NC2Cc3ccccc3NC2=O)c1 (centres undefined) | 512 µg/mL (≈ 1410 µM) | 16 µg/mL (≈ 44 µM) | 1 µg/mL (≈ 2.75 µM) | 4 µg/mL (≈ 11 µM) | 256 µg/mL (≈ 704 µM) | 256 µg/mL (≈ 704 µM) | 512 µg/mL (≈ 1410 µM) | 2 µg/mL (≈ 5.5 µM) | 71.5% | 128 µg/mL (≈ 352 µM) | 256 µg/mL (≈ 704 µM) | 3.72 | 2 µg/mL (≈ 5.5 µM) |
| O=C(/C=C/C(=O)NC1Cc2ccccc2NC1=O)Nc1ccccc1[N+](=O)[O-] (centres undefined) | 256 µg/mL (≈ 673 µM) | 4 µg/mL (≈ 10.5 µM) | 4 µg/mL (≈ 10.5 µM) | 4 µg/mL (≈ 10.5 µM) | 256 µg/mL (≈ 673 µM) | 256 µg/mL (≈ 673 µM) | 256 µg/mL (≈ 673 µM) | 2 µg/mL (≈ 5.26 µM) | 53.3% | 128 µg/mL (≈ 337 µM) | 256 µg/mL (≈ 673 µM) | 3.49 | 8 µg/mL (≈ 21 µM) |
| Cc1ccccc1NC(=O)/C=C/C(=O)NC1Cc2ccccc2NC1=O (centres undefined) | 256 µg/mL (≈ 733 µM) | 16 µg/mL (≈ 45.8 µM) | 4 µg/mL (≈ 11.4 µM) | 1 µg/mL (≈ 2.86 µM) | 256 µg/mL (≈ 733 µM) | 512 µg/mL (≈ 1470 µM) | 256 µg/mL (≈ 733 µM) | 2 µg/mL (≈ 5.72 µM) | 67.3% | 128 µg/mL (≈ 366 µM) | 512 µg/mL (≈ 1470 µM) | 3.42 | 4 µg/mL (≈ 11.4 µM) |
| O=C(/C=C/C(=O)NC1Cc2ccccc2NC1=O)Nc1ccc(Br)cc1 (centres undefined) | 512 µg/mL (≈ 1240 µM) | 16 µg/mL (≈ 38.6 µM) | 4 µg/mL (≈ 9.66 µM) | 2 µg/mL (≈ 4.83 µM) | 512 µg/mL (≈ 1240 µM) | 512 µg/mL (≈ 1240 µM) | 256 µg/mL (≈ 618 µM) | 2 µg/mL (≈ 4.83 µM) | 40.3% | 128 µg/mL (≈ 309 µM) | 512 µg/mL (≈ 1240 µM) |  | 4 µg/mL (≈ 9.66 µM) |
| O=C(/C=C/C(=O)NC1Cc2ccccc2NC1=O)Nc1ccccc1Br (centres undefined) | 512 µg/mL (≈ 1240 µM) | 32 µg/mL (≈ 77.2 µM) | 2 µg/mL (≈ 4.83 µM) | 4 µg/mL (≈ 9.66 µM) | 512 µg/mL (≈ 1240 µM) | 512 µg/mL (≈ 1240 µM) | 256 µg/mL (≈ 618 µM) | 2 µg/mL (≈ 4.83 µM) | 39.9% | 128 µg/mL (≈ 309 µM) | 512 µg/mL (≈ 1240 µM) |  | 8 µg/mL (≈ 19.3 µM) |
| COc1ccc(NC(=O)/C=C/C(=O)NC2Cc3ccccc3NC2=O)cc1 (centres undefined) | 256 µg/mL (≈ 701 µM) | 16 µg/mL (≈ 43.8 µM) | 2 µg/mL (≈ 5.47 µM) | 2 µg/mL (≈ 5.47 µM) | 512 µg/mL (≈ 1400 µM) | 256 µg/mL (≈ 701 µM) | 256 µg/mL (≈ 701 µM) | 1 µg/mL (≈ 2.74 µM) | 74.6% | 128 µg/mL (≈ 350 µM) | 512 µg/mL (≈ 1400 µM) | 3.68 | 4 µg/mL (≈ 10.9 µM) |

Source: ChEMBL document CHEMBL4765291, “Design, synthesis and biological evaluation of novel 3,4-dihydro-2(1H)-quinolinone derivatives as potential chitin synthase inhibitors and antifungal agents” (Eur J Med Chem, 2020)
